From ChEMBL document CHEMBL1154950, “Biochemical analysis of cellular target of S-trityl-L-cysteine derivatives using affinity matrix” (Bioorg Med Chem Lett, 2010) come the findings set out here.

Each structure is given as a SMILES string. Activity calls are given as the source filed them. No cut-off for these calls is given here.

Assay type in all cases: cell-based
What all share (settings): HCT-116

The target in experiment [1] is T1, Kinesin-like protein KIF11 (Homo sapiens) (UniProt P52732).
T1 sequence (whole entry): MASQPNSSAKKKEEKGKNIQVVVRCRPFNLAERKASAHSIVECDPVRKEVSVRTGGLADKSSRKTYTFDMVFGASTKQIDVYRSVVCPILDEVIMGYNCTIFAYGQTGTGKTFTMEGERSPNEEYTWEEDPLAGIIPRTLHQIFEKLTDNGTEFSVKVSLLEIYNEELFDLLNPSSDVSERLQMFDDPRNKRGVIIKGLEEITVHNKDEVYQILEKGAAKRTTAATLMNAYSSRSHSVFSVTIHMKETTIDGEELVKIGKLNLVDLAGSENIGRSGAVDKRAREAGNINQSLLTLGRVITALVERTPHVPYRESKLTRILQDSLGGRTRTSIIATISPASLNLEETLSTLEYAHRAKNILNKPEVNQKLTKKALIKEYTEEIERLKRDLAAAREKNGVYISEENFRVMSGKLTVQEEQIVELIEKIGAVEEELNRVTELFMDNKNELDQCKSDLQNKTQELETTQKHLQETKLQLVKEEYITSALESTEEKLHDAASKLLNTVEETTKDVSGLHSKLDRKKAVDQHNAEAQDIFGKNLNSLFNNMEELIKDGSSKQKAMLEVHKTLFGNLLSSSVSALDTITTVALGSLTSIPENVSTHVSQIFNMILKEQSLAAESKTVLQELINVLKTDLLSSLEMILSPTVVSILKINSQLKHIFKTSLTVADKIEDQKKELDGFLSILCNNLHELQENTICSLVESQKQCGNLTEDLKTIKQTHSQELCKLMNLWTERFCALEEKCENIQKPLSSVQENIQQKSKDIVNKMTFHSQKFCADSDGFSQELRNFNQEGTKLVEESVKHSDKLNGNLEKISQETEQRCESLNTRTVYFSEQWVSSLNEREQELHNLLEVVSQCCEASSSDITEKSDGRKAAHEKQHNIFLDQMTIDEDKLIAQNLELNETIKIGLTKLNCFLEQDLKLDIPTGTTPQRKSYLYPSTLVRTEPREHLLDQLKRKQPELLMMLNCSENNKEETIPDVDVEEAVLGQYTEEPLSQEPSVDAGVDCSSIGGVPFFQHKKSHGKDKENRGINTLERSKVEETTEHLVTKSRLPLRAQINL
Briefly: Inhibition of affinity bead (R)-2-Amino-N-{2-[2-(2-amino-ethoxy)-ethoxy]-ethyl}-3-[(4-methoxy-phenyl)-diphenyl-methylsulfanyl]-propionamide binding to KSP in human HCT116 cells pretreated for 3 hrs by Western blot analysis. On the technique in general: A western blot detects proteins with antibodies after separation by electrophoresis.

The target of experiment [2] is T1, Kinesin-like protein KIF11 (Homo sapiens). Briefly: Displacement of affinity bead (R)-2-Amino-N-{2-[2-(2-amino-ethoxy)-ethoxy]-ethyl}-3-[(4-methoxy-phenyl)-diphenyl-methylsulfanyl]-propionamide from KSP in human HCT116 cells after 2 hrs by Western blot analysis. Summed up: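 This is a cell-free competition assay. Drug-immobilized or ethanolamine control beads were washed and resuspended in binding buffer containing DMSO or compound in DMSO. They were rotated for 2 h at 4 °C with 50 mg/mL BSA and 8 mg/mL HCT116 cytoplasmic extract (freeze–thaw lysate). Beads were washed three times, and KSP on the beads and in the supernatant was assessed by anti-KSP Western blot.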

The target is the same in experiment [3]. Briefly: Competitive inhibition of affinity bead (R)-2-Amino-N-{2-[2-(2-amino-ethoxy)-ethoxy]-ethyl}-3-[(4-methoxy-phenyl)-diphenyl-methylsulfanyl]-propionamide binding to KSP in human HCT116 cells at 10 umol/L pretreated for 3 hrs by Western blot analysis.
Experiment [4] shares this target. Briefly: Competitive inhibition of affinity bead (R)-2-Amino-N-{2-[2-(2-amino-ethoxy)-ethoxy]-ethyl}-3-[(4-methoxy-phenyl)-diphenyl-methylsulfanyl]-propionamide binding to KSP in human HCT116 cells at >30 umol/L pretreated for 3 hrs by Western blot analysis.

For the compound `N[C@@H](CSC(c1ccccc1)(c1ccccc1)c1ccc(C(F)(F)F)cc1)C(=O)O`, in experiment [1], the inhibition entry is “Active”. Further, the Activity entry in experiment [2] is “Dose-dependent effect”. Moreover, the result in experiment [3] was Active.
Consider `N[C@@H](CSC(c1ccccc1)c1ccccc1)C(=O)O`, for which the inhibition result in experiment [1] is “inactive”. Further, the result in experiment [2] was inactive.
Turning to `NS(=O)(=O)Nc1ccc(-c2ccc(C(F)(F)F)cn2)cc1`, in experiment [4], the outcome was Active. Further, the outcome in experiment [3] was inactive.
Take `CC1(C)CC(=O)C2=C(C1)NC(=S)NC2c1cccc(O)c1` (stereo not drawn): the outcome in experiment [3] was Active.
